{"source": "ChEMBL document CHEMBL5608190", "about": "“Dehydroabietylamine-substituted trifluorobenzene sulfonamide rhodamine B hybrids as anticancer agents overcoming drug resistance” (Eur J Med Chem, 2024)", "key": {"[1]": {"system": "HT-29", "experiment": "Cytotoxicity against human HT-29 cells incubated for 72 hrs by SRB assay", "assay_type": "functional, cell-based", "conditions": "HT-29, 72 h; call rule not given here", "in_short": "(§1)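 Cells plated in 96-well format and left 24 h, then exposed to serial dilutions of compound for 72 h; growth read by sulforhodamine B staining. Media held 10 % fetal bovine serum and 1 % penicillin-streptomycin. IC50 taken from dose-response curves, means of 2 independent experiments.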"}, "[2]": {"system": "A2780", "experiment": "Cytotoxicity against human A2780 cells incubated for 72 hrs by SRB assay", "assay_type": "functional, cell-based", "conditions": "A2780, 72 h", "in_short": "as §1"}, "[3]": {"experiment": "Cytotoxicity against human A2780cis cells incubated for 72 hrs by SRB assay", "assay_type": "functional, cell-based", "in_short": "as §1"}, "[4]": {"experiment": "Selectivity index, ratio of IC50 for human CCD-18Co cells to IC50 for human A2780cis cells", "in_short": "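Selectivity index calculated as the ratio of the 72 h SRB IC50 in non-malignant CCD18Co fibroblasts to that in A2780cis.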"}, "[5]": {"experiment": "Resistance index, ratio of IC50 for human A2780cis cells to IC50 for human A2780cis cells", "assay_type": "functional", "conditions": "in the assay text read “to IC50 for human A2780 cells” for “to IC50 for human A2780cis cells”", "in_short": "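Resistance index calculated as the ratio of the 72 h SRB IC50 in A2780cis to that in parental A2780.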"}, "[6]": {"experiment": "Cytotoxicity against human CCD-18Co cells incubated for 72 hrs by SRB assay", "assay_type": "toxicity, cell-based", "in_short": "as §1"}, "[7]": {"experiment": "Drug accumulation in human HT-29 cells at 500 nM incubated for 30 mins by fluorescence based analysis", "assay_type": "ADME, cell-based", "conditions": "ht-29, 0.5 h, 0.5 µM", "in_short": "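Live-cell imaging in HT29 cells seeded at 20.000 per well and grown 48 h, then switched to phenol-red-free RPMI 1640. Co-treated with compound at 500 nM, HypoxySense 680 (1:2000, CAIX probe) and Hoechst 33342 nuclear stain. Imaged after 30 min by fluorescence microscopy at Ex/Em 385/425 nm (Hoechst), 555/592 nm (compounds) and 630/681 nm (HypoxySense).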"}, "[8]": {"system": "MCF7", "experiment": "Cytotoxicity against human MCF7 cells incubated for 72 hrs by SRB assay", "assay_type": "functional, cell-based", "conditions": "MCF7, 72 h", "in_short": "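Cells plated in 96-well format and left 24 h, then exposed to serial dilutions of compound for 72 h; growth read by sulforhodamine B staining. Media held 10 % fetal bovine serum and 1 % penicillin-streptomycin.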"}, "[9]": {"system": "A549", "experiment": "Cytotoxicity against human A549 cells incubated for 72 hrs by SRB assay", "assay_type": "functional, cell-based", "conditions": "A549, 72 h", "in_short": "as §1"}}, "data": [{"smiles": "CCN(CC)c1ccc2c(-c3ccccc3C(=O)N3CCN(C(=O)c4ccc(CCSc5c(F)c(F)c(S(N)(=O)=O)c(NC6CCCCCCCCCCC6)c5F)cc4)CC3)c3ccc(=[N+](CC)CC)cc-3oc2c1.[Cl-]", "values": [{"measurement": "IC50", "setting": "[1]", "value": 320, "unit": "nM"}, {"measurement": "IC50", "setting": "[2]", "value": 240, "unit": "nM"}, {"measurement": "IC50", "setting": "[3]", "value": 450, "unit": "nM"}, {"measurement": "Ratio IC50", "setting": "[4]", "value": 1.22}, {"measurement": "Ratio IC50", "setting": "[5]", "value": 1.87}, {"measurement": "IC50 at 72 h", "setting": "[6]", "value": 550, "unit": "nM"}, {"measurement": "Drug uptake", "setting": "[7]", "value": "Active"}, {"measurement": "IC50", "setting": "[8]", "value": 260, "unit": "nM"}, {"measurement": "IC50", "setting": "[9]", "value": 590, "unit": "nM"}]}, {"smiles": "CCN(CC)c1ccc2c(-c3ccccc3C(=O)N3CCN(C(=O)c4ccc(CCSc5c(F)c(F)c(S(N)(=O)=O)c(NC[C@]6(C)CCC[C@]7(C)c8ccc(C(C)C)cc8CC[C@@H]67)c5F)cc4)CC3)c3ccc(=[N+](CC)CC)cc-3oc2c1.[Cl-]", "values": [{"measurement": "IC50", "setting": "[1]", "value": 530, "unit": "nM"}, {"measurement": "IC50", "setting": "[2]", "value": 380, "unit": "nM"}, {"measurement": "IC50", "setting": "[3]", "value": 460, "unit": "nM"}, {"measurement": "Ratio IC50", "setting": "[4]", "value": 2.22}, {"measurement": "Ratio IC50", "setting": "[5]", "value": 1.21}, {"measurement": "IC50 at 72 h", "setting": "[6]", "value": 1020, "unit": "nM"}, {"measurement": "Drug uptake", "setting": "[7]", "value": "Active"}, {"measurement": "IC50", "setting": "[8]", "value": 410, "unit": "nM"}, {"measurement": "IC50", "setting": "[9]", "value": 710, "unit": "nM"}]}, {"smiles": "COc1cccc2c1C(=O)c1c(O)c3c(c(O)c1C2=O)C[C@@](O)(C(=O)CO)C[C@@H]3O[C@H]1C[C@H](N)[C@H](O)[C@H](C)O1", "note": "[DOXORUBICIN]", "values": [{"measurement": "IC50", "setting": "[1]", "value": 86, "unit": "nM"}, {"measurement": "IC50", "setting": "[3]", "value": 99, "unit": "nM"}, {"measurement": "IC50 at 72 h", "setting": "[6]", "value": 269, "unit": "nM"}, {"measurement": "IC50", "setting": "[9]", "value": 23, "unit": "nM"}]}]}
